This is a sample that favours compounds with a hit; in the whole collection about 1.7% have one here.
CaV13 ICDI inh – Disruptors of the CACNA1D IQ motif to Ca2+-dependent inactivation inhibitor domain association, primary screening, Förster resonance energy transfer in intact living …; HEK cells, CFP/YFP FRET ICDI-IQ, plate reader, 10 min; percent FRET-ratio fall versus neutral wells; inhibition, % at 12.3 µM; hit rate 0.098% among 340,000;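 active means mean replicate inhibition of at least 30% and at least 1% of replicates passing that level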;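 further: 0% = median of the neutral control wells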
NTR1 agonist – activates human neurotensin receptor 1 | P30989 | NTR1-U2OS beta-arrestin-GFP spot imaging, agonist mode | activation, % at 20 µM | hit rate 0.17% among 330,000;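 active means activation at or above 40% of the spot to cytoplasm intensity ratio, with at least 20 cells analyzed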;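 further: 0% = DMSO without peptide and 100% = 100 nM NTR1 peptide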
Target sequence (P30989 whole entry, looked up): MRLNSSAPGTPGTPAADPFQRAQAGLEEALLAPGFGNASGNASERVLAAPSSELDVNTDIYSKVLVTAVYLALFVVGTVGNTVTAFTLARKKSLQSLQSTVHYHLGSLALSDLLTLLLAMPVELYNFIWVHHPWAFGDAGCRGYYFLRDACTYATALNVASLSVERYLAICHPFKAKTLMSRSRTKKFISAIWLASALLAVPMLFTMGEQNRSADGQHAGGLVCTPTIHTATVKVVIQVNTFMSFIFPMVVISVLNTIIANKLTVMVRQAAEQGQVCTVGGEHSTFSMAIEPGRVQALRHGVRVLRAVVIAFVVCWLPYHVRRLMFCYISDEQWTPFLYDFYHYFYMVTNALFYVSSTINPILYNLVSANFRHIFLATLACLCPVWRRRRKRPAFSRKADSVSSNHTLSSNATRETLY
V-ATPase pH – regulators of yeast V-ATPase proton transport | S. cerevisiae, pHLuorin cytosolic pH fluorescence | response, % at 10 µM | hit rate 0.37% among 350,000; in the data active means response mostly above about 7.3%, no sharp cut-off; inactive means mostly below about 5.4%; further: actives read high
SR-BI uptake up – SR-BI HDL lipid transfer activation | hit rate 0.096% among 320,000 | AID 504775 | activation, % at 12.5 µM | CHO ldlA[mSR-BI] cells, DiI-HDL uptake fluorescence, 3 h; 100 = double the neutral-control signal;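 active means mean replicate activation of at least 60% and every replicate at or above 60%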;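 further: 0% = median plate neutral-control signal and 100% = twice that signal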
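Test system: SR-BI-overexpressing, LDLR-lacking CHO cells; Medium: Ham's F12 with 0.5% BSA, HEPES 25 mM, pH 7.4; Schedule: 3 h, 37 °C; Technique: bottom-read fluorescence, 550/595 nm.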
SR-BI HDL uptake – inhibitors of mouse SR-BI mediated HDL lipid uptake. Q61009. ldlA[mSR-BI] CHO cells, DiI-HDL uptake fluorescence, 3 h. inhibition, % at 12.5 µM. hit rate 0.96% among 320,000. AID 488896;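 active means mean replicate inhibition of at least 70% and a set share of replicates each scoring 70 or more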;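 further: 0% = median of neutral control wells and 100% = median of positive control wells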
Vif imaging – inhibitors of HIV Vif | HEK293T cells, Vif self-association by quenched fluorescence, imaging, 24 h | inhibition, % at 7.49 µM | hit rate 0.35% among 340,000 | AID 602346; in the data active means inhibition above about 50%, passing the limit was not always enough
* marks the source's active call; other numbers are inactive results.

What do the screens show for `O=C1c2ccccc2S(=O)(=O)c2cc(N3CCC(C(=O)N4CCCCC4)CC3)ccc21`?
CaV13 ICDI inh: active; NTR1 agonist: 2.3

Results for O=C1C(Cl)=C(Nc2ccccc2)C(=O)c2ccccc21 ?
CaV13 ICDI inh: -14.9; V-ATPase pH: 0.4; SR-BI uptake up: 7.7; SR-BI HDL uptake: -7.7; Vif imaging: 12.1

Results for N#CCOc1coc(CN2CCN(c3ccccc3)CC2)cc1=O ?
CaV13 ICDI inh: -7.2; NTR1 agonist: 0.3; V-ATPase pH: 2.8; SR-BI uptake up: 13.3; SR-BI HDL uptake: -13.3; Vif imaging: 8.2

What do the screens show for `c1ccc(-c2cn3nc4c(nc3n2)CCCC4)cc1`?
CaV13 ICDI inh: 33.5*; NTR1 agonist: 1.2; V-ATPase pH: -0.1; SR-BI uptake up: 10.0; SR-BI HDL uptake: -10.0

Results for Cn1cc(CCOCc2ccccn2)c2ccccc21 ?
CaV13 ICDI inh: -8.5

Results for COc1ccc(/C=C/C(=O)NC(=S)NCCc2ccc(OC)c(OC)c2)cc1 ?
CaV13 ICDI inh: -8.3; NTR1 agonist: 0.9; V-ATPase pH: 2.7; SR-BI uptake up: -82.7; SR-BI HDL uptake: 82.7*; Vif imaging: 70.3*

How did Cc1cc(N2CCN(CC(C)(C)O)C[C@H]2C)ccc1N1CCN(CC(C)(C)O)[C@H](C)C1 do in these assays?
CaV13 ICDI inh: -7.7

How did O=S(=O)(Nc1ncccn1)c1ccc(-n2cnnn2)cc1 do in these assays?
CaV13 ICDI inh: 1.8; NTR1 agonist: 0.4; V-ATPase pH: 9.5*; SR-BI uptake up: 2.0; SR-BI HDL uptake: -2.0; Vif imaging: 2.9

Results for CC(=O)Oc1ccc(C(=O)Nc2cccc(C(=O)c3ccc(C)c(C)c3)c2)cc1 ?
CaV13 ICDI inh: -6.1; NTR1 agonist: 9.0; V-ATPase pH: -2.2; SR-BI uptake up: -84.0; SR-BI HDL uptake: 84.0*; Vif imaging: -11.2

Results for CCOc1ccc(NC(=O)CN(C)C(=O)c2cccc3ccccc23)cc1OCC ?
CaV13 ICDI inh: -6.6; NTR1 agonist: -0.5; V-ATPase pH: 0.4; SR-BI uptake up: -77.7; SR-BI HDL uptake: 77.7*; Vif imaging: -17.4

What do the screens show for `CN(C(=O)c1cccc(NC(=O)Cc2ccc(NC(=O)C3CCCN(C(=O)C4CCC4)C3)cc2)c1)C1CCCCC1` (stereo not given)?
CaV13 ICDI inh: -5.1; V-ATPase pH: 4.2; SR-BI uptake up: -87.7; SR-BI HDL uptake: 87.7*; Vif imaging: -8.1

Results for C[C@@H]1ON(C)[C@H]2C[C@H]3c4cc(-c5ccc6c(c5)OCO6)ccc4CCN3C[C@@H]12 ?
CaV13 ICDI inh: -4.0

What do the screens show for `Cc1cn([C@H]2C[C@H](O)[C@@H](CCC(=O)NCCc3cccs3)O2)c(=O)[nH]c1=O`?
CaV13 ICDI inh: -3.8; Vif imaging: 2.1

How did CC(=O)c1ccccc1NS(C)(=O)=O do in these assays?
CaV13 ICDI inh: -4.6; NTR1 agonist: 0.4; V-ATPase pH: 3.0; SR-BI uptake up: 5.1; SR-BI HDL uptake: -5.1; Vif imaging: -3.9

What do the screens show for `CCOc1ccc(NC(=O)CN2CCN(CC(=O)Nc3ccccc3OC)CC2)cc1`?
CaV13 ICDI inh: -4.0; NTR1 agonist: -0.8; V-ATPase pH: -0.9; SR-BI uptake up: -78.2; SR-BI HDL uptake: 78.2*; Vif imaging: -0.6

What do the screens show for `Cc1ccc(NC(=O)CCc2c(C)nn(-c3ccc(N4CCCCC4)nn3)c2C)cc1F`?
CaV13 ICDI inh: -2.2; NTR1 agonist: 2.1; V-ATPase pH: -2.9; SR-BI uptake up: -53.0; SR-BI HDL uptake: 53.0; Vif imaging: 6.3

Results for CS(=O)(=O)N1CCN(c2ccccc2NC(=O)c2cc3ccccc3o2)CC1 ?
CaV13 ICDI inh: -4.5; NTR1 agonist: 3.7; V-ATPase pH: -3.6; SR-BI uptake up: -74.6; SR-BI HDL uptake: 74.6*; Vif imaging: -6.2

Results for Cc1ccc(-c2nc3ncccc3o2)cc1NC(=O)c1ccc2c(c1)OCO2 ?
CaV13 ICDI inh: -1.9; V-ATPase pH: 1.2; SR-BI uptake up: 8.0; SR-BI HDL uptake: -8.0; Vif imaging: 51.0*

How did C=CCOC(=O)c1cn(CC)c2nc(C)ccc2c1=O do in these assays?
CaV13 ICDI inh: 8.7; NTR1 agonist: 0.3; V-ATPase pH: -2.5; SR-BI uptake up: 12.1; SR-BI HDL uptake: -12.1; Vif imaging: -4.6

Results for COc1ccc(NC(=O)Cn2nnc(C(=O)Nc3ccccc3C)c2N)cc1 ?
CaV13 ICDI inh: -1.5; NTR1 agonist: -0.2; V-ATPase pH: 1.0; SR-BI uptake up: 16.8; SR-BI HDL uptake: -16.8; Vif imaging: 53.4*

How did CC(=O)Nc1nc(-c2ccc([N+](=O)[O-])cc2)cs1 do in these assays?
CaV13 ICDI inh: 0.7; NTR1 agonist: 2.2; V-ATPase pH: -3.4; SR-BI uptake up: 1.1; SR-BI HDL uptake: -1.1; Vif imaging: 0.3

How did CCOC(=O)C1=C(O)/C(=C/c2cn(CC(=O)N3CCCC3)c3ccccc23)SC1=Nc1ccccc1 do in these assays?
V-ATPase pH: -0.3; SR-BI uptake up: -70.5; SR-BI HDL uptake: 70.5*; Vif imaging: 3.7

How did O=c1oc2cc(O)ccc2cc1S(=O)(=O)c1ccccc1 do in these assays?
CaV13 ICDI inh: 31.3*; NTR1 agonist: -1.0; V-ATPase pH: 0.9; SR-BI uptake up: 15.7; SR-BI HDL uptake: -15.7; Vif imaging: 8.0

How did NS(=O)(=O)c1ccc(NC(=S)Nc2ccc(S(=O)(=O)N3CCCC3)cc2)cc1 do in these assays?
CaV13 ICDI inh: -6.6; NTR1 agonist: -1.4; V-ATPase pH: 3.6; SR-BI uptake up: -7.3; SR-BI HDL uptake: 7.3; Vif imaging: 0.5

Results for COc1ccc(-c2nc(CS(=O)(=O)CC(=O)NCCc3ccccc3)c(C)o2)cc1 ?
CaV13 ICDI inh: -14.8; NTR1 agonist: 1.2; V-ATPase pH: -6.1; SR-BI uptake up: -0.8; SR-BI HDL uptake: 0.8; Vif imaging: 56.4*

What do the screens show for `O=C(O)/C=C/C(=O)NC1CCCCC1`?
CaV13 ICDI inh: -2.3; NTR1 agonist: -0.9; V-ATPase pH: -7.5; SR-BI uptake up: -6.2; SR-BI HDL uptake: 6.2; Vif imaging: 15.2

How did O=C(Nc1ccc(N2CCCCC2)cc1)c1ccc([N+](=O)[O-])o1 do in these assays?
CaV13 ICDI inh: -8.6; NTR1 agonist: 36.8; V-ATPase pH: 5.3; SR-BI uptake up: -24.0; SR-BI HDL uptake: 24.0; Vif imaging: 15.6

Results for CCN(CC)c1ccc(/C=N/NC(=O)Cc2nnc(NC(=O)Nc3ccccc3)s2)cc1 ?
CaV13 ICDI inh: -8.2; NTR1 agonist: 1.6; V-ATPase pH: 2.2; SR-BI uptake up: -91.0; SR-BI HDL uptake: 91.0*; Vif imaging: 4.4

How did NC(=S)N/N=C/c1ccc(-c2cc(Cl)cc(Cl)c2)o1 do in these assays?
CaV13 ICDI inh: -5.5; NTR1 agonist: 8.6; V-ATPase pH: -0.9; SR-BI uptake up: -77.9; SR-BI HDL uptake: 77.9*; Vif imaging: 4.9

Screening results deposited in PubChem by several laboratories.
